Measured values from ChEMBL document CHEMBL5058577, “EUbOPEN Chemogenomics Library 2 (Multiplex)” (2022).

System: Fibroblast
Experiment: Multiplex assay against human fibroblast
Format: toxicity, cell-based
Method in brief: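 Values for tubulin, mitochondrial-mass and membrane-permeability phenotypes are per cents of cells with healthy nuclei. These cells were identified by CellPathfinder machine-learning gating of live cells that had been stained at seeding with Hoechst33342, BioTracker Green Microtubule Cytoskeleton Dye, MitoTracker Red and Annexin V Alexa Fluor 680 and imaged on a CQ1 microscope at 37°C and 5% CO2 after compound addition. The gating first set Hoechst high-intensity objects apart from normal cells, then split normal cells into healthy, pyknosed or fragmented nuclei, and pyknosed cells into mitotic or apoptotic.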

[1] = 12 h, 1 µM, compound concentration 1 uM, replicate 1
[2] = 12 h, 1 µM, compound concentration 1 uM, replicate 2
[3] = 12 h, 10 µM, compound concentration 10 uM, replicate 1
[4] = 12 h, 10 µM, compound concentration 10 uM, replicate 2
[5] = 24 h, 1 µM, compound concentration 1 uM, replicate 1
[6] = 24 h, 1 µM, compound concentration 1 uM, replicate 2
[7] = 24 h, 10 µM, compound concentration 10 uM, replicate 1
[8] = 24 h, 10 µM, compound concentration 10 uM, replicate 2
[9] = 48 h, 1 µM, compound concentration 1 uM, replicate 1
[10] = 48 h, 1 µM, compound concentration 1 uM, replicate 2
[11] = 48 h, 10 µM, compound concentration 10 uM, replicate 1
[12] = 48 h, 10 µM, compound concentration 10 uM, replicate 2

**Q.** What does the source list for `COc1cc(Nc2ncc3c(n2)-c2ccc(Cl)cc2C(c2c(F)cccc2OC)=NC3)ccc1C(=O)O` [ALISERTIB]?
**A.** Population Apoptotic (%) [1]: 39%; Population Fragmented Nuclei (%) [1]: 11%; Population Healthy Nuclei (%) [1]: 66%; Population Hoechst High Intensity Objects (%) [1]: 1%; Population Membrane Permeable-Phenotype (%) [1]: 2%; Population Mitochondria Different-Phenotype (%) [1]: 4%; Population Mitotic Cells (%) [1]: 60%; Population Normal (%) [1]: 98%; Population Pyknosed Nuclei (%) [1]: 21%; Population Tubulin-Different-Phenotype (%) [1]: 23%; Population Apoptotic (%) [2]: 42%; Population Fragmented Nuclei (%) [2]: 18%; Population Healthy Nuclei (%) [2]: 47%; Population Hoechst High Intensity Objects (%) [2]: 8%; Population Membrane Permeable-Phenotype (%) [2]: 7%; Population Mitochondria Different-Phenotype (%) [2]: 7%; Population Mitotic Cells (%) [2]: 57%; Population Normal (%) [2]: 91%; Population Pyknosed Nuclei (%) [2]: 33%; Population Tubulin-Different-Phenotype (%) [2]: 41%; Population Apoptotic (%) [3]: 56%; Population Fragmented Nuclei (%) [3]: 28%; Population Healthy Nuclei (%) [3]: 47%; Population Hoechst High Intensity Objects (%) [3]: 13%; Population Membrane Permeable-Phenotype (%) [3]: 1%; Population Mitochondria Different-Phenotype (%) [3]: 22%; Population Mitotic Cells (%) [3]: 43%; Population Normal (%) [3]: 86%; Population Pyknosed Nuclei (%) [3]: 24%; Population Tubulin-Different-Phenotype (%) [3]: 69%; Total Cell Count [3]: 209; Population Apoptotic (%) [4]: 48%; Population Fragmented Nuclei (%) [4]: 35%; Population Healthy Nuclei (%) [4]: 30%; Population Hoechst High Intensity Objects (%) [4]: 8%; Population Membrane Permeable-Phenotype (%) [4]: 4%; Population Mitochondria Different-Phenotype (%) [4]: 16%; Population Mitotic Cells (%) [4]: 51%; Population Normal (%) [4]: 91%; Population Pyknosed Nuclei (%) [4]: 33%; Population Tubulin-Different-Phenotype (%) [4]: 64%; Total Cell Count [4]: 89; Population Apoptotic (%) [5]: 36%; Population Fragmented Nuclei (%) [5]: 12%; Population Healthy Nuclei (%) [5]: 69%; Population Hoechst High Intensity Objects (%) [5]: 2%; Population Membrane Permeable-Phenotype (%) [5]: 2%; Population Mitochondria Different-Phenotype (%) [5]: 6%; Population Mitotic Cells (%) [5]: 63%; Population Normal (%) [5]: 97%; Population Pyknosed Nuclei (%) [5]: 18%; Population Tubulin-Different-Phenotype (%) [5]: 28%; Total Cell Count [5]: 123; Population Apoptotic (%) [6]: 48%; Population Fragmented Nuclei (%) [6]: 26%; Population Healthy Nuclei (%) [6]: 47%; Population Hoechst High Intensity Objects (%) [6]: 4%; Population Membrane Permeable-Phenotype (%) [6]: 4%; Population Mitotic Cells (%) [6]: 51%; Population Normal (%) [6]: 95%; Population Pyknosed Nuclei (%) [6]: 26%; Population Tubulin-Different-Phenotype (%) [6]: 47%; Population Apoptotic (%) [7]: 64%; Population Fragmented Nuclei (%) [7]: 29%; Population Healthy Nuclei (%) [7]: 44%; Population Hoechst High Intensity Objects (%) [7]: 13%; Population Membrane Permeable-Phenotype (%) [7]: 1%; Population Mitochondria Different-Phenotype (%) [7]: 24%; Population Mitotic Cells (%) [7]: 35%; Population Normal (%) [7]: 86%; Population Pyknosed Nuclei (%) [7]: 25%; Population Tubulin-Different-Phenotype (%) [7]: 68%; Total Cell Count [7]: 191; Population Apoptotic (%) [8]: 56%; Population Fragmented Nuclei (%) [8]: 45%; Population Healthy Nuclei (%) [8]: 36%; Population Hoechst High Intensity Objects (%) [8]: 5%; Population Membrane Permeable-Phenotype (%) [8]: 0%; Population Mitochondria Different-Phenotype (%) [8]: 9%; Population Mitotic Cells (%) [8]: 43%; Population Normal (%) [8]: 94%; Population Pyknosed Nuclei (%) [8]: 18%; Population Tubulin-Different-Phenotype (%) [8]: 71%; Total Cell Count [8]: 93; Population Apoptotic (%) [9]: 57%; Population Fragmented Nuclei (%) [9]: 15%; Population Healthy Nuclei (%) [9]: 65%; Population Hoechst High Intensity Objects (%) [9]: 5%; Population Membrane Permeable-Phenotype (%) [9]: 4%; Population Mitochondria Different-Phenotype (%) [9]: 5%; Population Mitotic Cells (%) [9]: 42%; Population Normal (%) [9]: 94%; Population Pyknosed Nuclei (%) [9]: 19%; Population Tubulin-Different-Phenotype (%) [9]: 32%; Total Cell Count [9]: 115; Population Apoptotic (%) [10]: 38%; Population Fragmented Nuclei (%) [10]: 33%; Population Healthy Nuclei (%) [10]: 42%; Population Membrane Permeable-Phenotype (%) [10]: 7%; Population Mitotic Cells (%) [10]: 61%; Population Pyknosed Nuclei (%) [10]: 24%; Population Tubulin-Different-Phenotype (%) [10]: 54%; Population Apoptotic (%) [11]: 84%; Population Fragmented Nuclei (%) [11]: 38%; Population Healthy Nuclei (%) [11]: 35%; Population Hoechst High Intensity Objects (%) [11]: 23%; Population Membrane Permeable-Phenotype (%) [11]: 5%; Population Mitochondria Different-Phenotype (%) [11]: 37%; Population Mitotic Cells (%) [11]: 15%; Population Normal (%) [11]: 76%; Population Pyknosed Nuclei (%) [11]: 26%; Population Tubulin-Different-Phenotype (%) [11]: 80%; Total Cell Count [11]: 188; Population Apoptotic (%) [12]: 66%; Population Fragmented Nuclei (%) [12]: 37%; Population Healthy Nuclei (%) [12]: 51%; Population Hoechst High Intensity Objects (%) [12]: 8%; Population Membrane Permeable-Phenotype (%) [12]: 2%; Population Mitochondria Different-Phenotype (%) [12]: 15%; Population Mitotic Cells (%) [12]: 33%; Population Normal (%) [12]: 91%; Population Pyknosed Nuclei (%) [12]: 11%; Population Tubulin-Different-Phenotype (%) [12]: 65%; Total Cell Count [12]: 85
